We go through one compound from ChEMBL document CHEMBL4229344 (Eur J Med Chem, 2018).

Experiment [1] relates to Tyrosine-protein kinase ABL1 (Homo sapiens), P00519 [F317L]. As to the kind of experiment: Binding affinity to human phosphorylated ABL1 F317L mutant (S229 to K512 residues) expressed in mammalian expression system assessed as residual binding level at 1 uM by Kinomescan method relative to control. A digest of the protocol:
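Single-concentration (1 μM) competition-binding screen run by KINOMEscan against a panel of 468 purified kinases and mutants. The read-out is the relative binding activity of the test compound to each kinase.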

Experiment [2] deals with 5'-AMP-activated protein kinase catalytic subunit alpha-2 (Homo sapiens) (UniProt P54646). The experiment in a line: Binding affinity to wild-type human partial length AMPK alpha2 (M1 to E306 residues) expressed in bacterial expression system assessed as residual binding level at 1 uM by Kinomescan method relative to control. A digest of the protocol:
(§1)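 Single-concentration KINOMEscan (DiscoverX) binding screen at 1 μM against a panel of 468 purified kinases and mutants. The read-out is binding relative to control.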

Experiment [3] has as its target Bone morphogenetic protein receptor type-2 (Homo sapiens) (UniProt Q13873). As to the kind of experiment: Binding affinity to wild-type human partial length BMPR2 (R179 to Q526 residues) expressed in mammalian expression system assessed as residual binding level at 1 uM by Kinomescan method relative to control. A digest of the protocol: as §1
Experiment [4] has as its target Ephrin type-A receptor 5 (Homo sapiens) (UniProt P54756). As to the kind of experiment: Binding affinity to wild-type human partial length EPHA5 (T627 to V930 residues) expressed in bacterial expression system assessed as residual binding level at 1 uM by Kinomescan method relative to control.
Experiment [5] addresses Mitogen-activated protein kinase 6 (Homo sapiens) (UniProt Q16659). As to the kind of experiment: Binding affinity to wild-type human partial length ERK3 (M1 to P413 residues) expressed in bacterial expression system assessed as residual binding level at 1 uM by Kinomescan method relative to control. A digest of the protocol: (§2)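 Kinome-wide competition binding screen against a panel of 468 purified kinases/mutants, with the test compound at a single concentration of 1 μM. Read-out is the relative binding activity of each kinase in the presence of compound.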

The target of experiment [6] is Tyrosine-protein kinase ITK/TSK (Homo sapiens) (UniProt Q08881). The experiment in a line: Binding affinity to wild-type human partial length ITK (R335 to L620 residues) expressed in bacterial expression system assessed as residual binding level at 1 uM by Kinomescan method relative to control.
Tyrosine-protein kinase ITK/TSK (Homo sapiens), sequence (Q08881 whole entry, the tested form may be a part): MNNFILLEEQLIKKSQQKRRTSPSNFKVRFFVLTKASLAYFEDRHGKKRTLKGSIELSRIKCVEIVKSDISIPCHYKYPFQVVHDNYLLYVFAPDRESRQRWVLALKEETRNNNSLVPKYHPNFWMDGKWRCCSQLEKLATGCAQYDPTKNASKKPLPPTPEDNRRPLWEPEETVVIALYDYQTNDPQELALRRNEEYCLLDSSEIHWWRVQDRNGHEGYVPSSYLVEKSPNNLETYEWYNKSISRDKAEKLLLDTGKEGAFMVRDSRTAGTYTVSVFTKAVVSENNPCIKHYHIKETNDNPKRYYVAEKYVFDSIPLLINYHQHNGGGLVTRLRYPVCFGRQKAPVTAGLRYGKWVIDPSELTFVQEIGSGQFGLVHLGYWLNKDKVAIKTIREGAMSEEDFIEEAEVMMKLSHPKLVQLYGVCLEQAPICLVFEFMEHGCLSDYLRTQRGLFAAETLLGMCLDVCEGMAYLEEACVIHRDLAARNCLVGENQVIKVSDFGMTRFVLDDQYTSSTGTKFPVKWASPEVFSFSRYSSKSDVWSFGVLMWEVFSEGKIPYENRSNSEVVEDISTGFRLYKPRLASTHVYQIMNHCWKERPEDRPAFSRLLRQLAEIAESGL
Experiment [7] addresses MAP kinase-activated protein kinase 2 (Homo sapiens) (UniProt P49137). The experiment in a line: Binding affinity to wild-type human partial length MAPKAPK2 (V48 to D345 residues) expressed in bacterial expression system assessed as residual binding level at 1 uM by Kinomescan method relative to control. A digest of the protocol:
as §2

Experiment [8] deals with MAP kinase-activated protein kinase 5 (Homo sapiens) (UniProt Q8IW41). The experiment in a line: Binding affinity to wild-type human partial length MAPKAPK5 (M1 to D322 residues) expressed in mammalian expression system assessed as residual binding level at 1 uM by Kinomescan method relative to control.
For experiment [9], the system named is Hepatocyte growth factor receptor (Homo sapiens), P08581 [Y1235D]. As to the kind of experiment: Binding affinity to human partial length MET Y1235D mutant (D1010 to S1367 residues) expressed in bacterial expression system assessed as residual binding level at 1 uM by Kinomescan method relative to control. A digest of the protocol: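 Kinome-wide single-concentration binding screen (KINOMEscan) at 1 μM against a panel of 468 purified kinases and mutants. Read-out is relative binding of each kinase compared with control. Selectivity across the panel was summarised as an S(10) score.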

Experiment [10] addresses Serine/threonine-protein kinase 4 (Homo sapiens) (UniProt Q13043). The experiment in a line: Binding affinity to wild-type human full length MST1 (M1 to F487 residues) expressed in bacterial expression system assessed as residual binding level at 1 uM by Kinomescan method relative to control. A digest of the protocol:
(§3)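 KINOMEscan competition binding against 468 purified kinases/mutants, test compound at 1 µM; residual binding relative to control.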

In experiment [11] the target is Serine/threonine-protein kinase OSR1 (Homo sapiens) (UniProt O95747). The experiment in a line: Binding affinity to wild-type human full length OSR1 (M1 to S527 residues) expressed in mammalian expression system assessed as residual binding level at 1 uM by Kinomescan method relative to control. A digest of the protocol: as §1
Serine/threonine-protein kinase OSR1 (Homo sapiens), sequence (O95747 2-527 limits assumed): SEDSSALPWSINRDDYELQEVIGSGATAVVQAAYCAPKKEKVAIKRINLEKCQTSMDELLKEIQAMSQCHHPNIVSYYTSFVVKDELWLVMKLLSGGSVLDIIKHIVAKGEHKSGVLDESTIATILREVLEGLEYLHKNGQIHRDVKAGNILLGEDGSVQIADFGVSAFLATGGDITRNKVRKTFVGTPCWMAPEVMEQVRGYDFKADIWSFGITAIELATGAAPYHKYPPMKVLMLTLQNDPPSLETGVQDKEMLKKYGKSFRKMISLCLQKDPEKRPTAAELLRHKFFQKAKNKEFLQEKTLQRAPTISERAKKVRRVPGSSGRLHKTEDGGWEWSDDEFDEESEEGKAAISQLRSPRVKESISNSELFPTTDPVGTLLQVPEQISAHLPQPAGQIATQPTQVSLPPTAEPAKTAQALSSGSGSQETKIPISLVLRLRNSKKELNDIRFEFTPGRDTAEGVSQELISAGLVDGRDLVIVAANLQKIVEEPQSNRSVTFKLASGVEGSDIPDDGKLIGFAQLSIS
Experiment [12] has as its target Serine/threonine-protein kinase PAK 1 (Homo sapiens) (UniProt Q13153). The experiment in a line: Binding affinity to wild-type human partial length PAK1 (S149 to H545 residues) expressed in bacterial expression system assessed as residual binding level at 1 uM by Kinomescan method relative to control.
Experiment [13] deals with Platelet-derived growth factor receptor alpha (Homo sapiens, UniProt P16234). The experiment in a line: Binding affinity to wild-type human partial length PDGFRalpha (V575 to D1002 residues) expressed in mammalian expression system assessed as residual binding level at 1 uM by Kinomescan method relative to control. A digest of the protocol:
(§4)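 KINOMEscan competition binding against a panel of 468 purified kinases/mutants, compound tested at 1 μM; readout is relative binding activity versus control.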

Experiment [14] deals with Phosphorylase b kinase gamma catalytic chain, skeletal muscle/heart isoform (Homo sapiens) (UniProt Q16816). As to the kind of experiment: Binding affinity to wild-type human full length PHKG1 (M1 to Y387 residues) expressed in bacterial expression system assessed as residual binding level at 1 uM by Kinomescan method relative to control. A digest of the protocol:
as §3

Experiment [15] addresses Phosphatidylinositol 5-phosphate 4-kinase type-2 gamma (Homo sapiens) (UniProt Q8TBX8). The experiment in a line: Binding affinity to wild-type human partial length PIP5K2C (M1 to A421 residues) expressed in mammalian expression system assessed as residual binding level at 1 uM by Kinomescan method relative to control. A digest of the protocol: as §4
Experiment [16] concerns the target Ribosomal protein S6 kinase alpha-2 (Homo sapiens) (UniProt Q15349). As to the kind of experiment: Binding affinity to wild-type human partial length N-terminal RSK3 kinase domain 1 (M1 to Q385 residues) expressed in bacterial expression system assessed as residual binding level at 1 uM by Kinomescan method relative to control.
Experiment [17] addresses Serine/threonine-protein kinase Sgk1 (Homo sapiens) (UniProt O00141). The experiment in a line: Binding affinity to wild-type human partial length SGK (I60 to L431 residues) expressed in mammalian expression system assessed as residual binding level at 1 uM by Kinomescan method relative to control.
The target in experiment [18] is Uncharacterized serine/threonine-protein kinase SBK3 (Homo sapiens) (UniProt P0C264). The experiment in a line: Binding affinity to wild-type human partial length SgK110 (L22 to R329 residues) expressed in bacterial expression system assessed as residual binding level at 1 uM by Kinomescan method relative to control. A digest of the protocol: as §4
Uncharacterized serine/threonine-protein kinase SBK3 (Homo sapiens), sequence (P0C264 whole entry, the tested form may be a part): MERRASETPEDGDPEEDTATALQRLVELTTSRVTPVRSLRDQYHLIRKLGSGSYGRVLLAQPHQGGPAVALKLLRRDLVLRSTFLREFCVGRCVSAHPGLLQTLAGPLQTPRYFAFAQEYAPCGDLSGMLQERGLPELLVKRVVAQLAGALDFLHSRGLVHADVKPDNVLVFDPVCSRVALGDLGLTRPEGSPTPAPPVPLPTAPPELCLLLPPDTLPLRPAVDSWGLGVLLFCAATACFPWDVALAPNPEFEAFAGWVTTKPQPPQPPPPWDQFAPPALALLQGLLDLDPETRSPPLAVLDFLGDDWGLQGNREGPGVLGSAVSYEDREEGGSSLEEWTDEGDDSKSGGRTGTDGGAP
For experiment [19], the target named is NT-3 growth factor receptor (Homo sapiens) (UniProt Q16288). The experiment in a line: Binding affinity to wild-type human partial length TRKC (Q531 to G825 residues) expressed in mammalian expression system assessed as residual binding level at 1 uM by Kinomescan method relative to control. A digest of the protocol:
as §4

A further experiment has as its system EOL1. The experiment in a line: Antitumor activity against human EOL-1 cells xenografted in nu/nu mouse assessed as tumor growth inhibition at 100 mg/kg/day, ip. In kind it is functional. The settings on record: read-out: TGI. A digest of the protocol:
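Female nu/nu mice (6 weeks) given subcutaneous right-flank injection of 5 million EOL-1 cells in PBS/Matrigel 1:1. At 200–400 mm3 tumors, randomized to groups of 6 and dosed daily i.p. for 14 days at 25, 50 or 100 mg/kg/d in 0.5% methylcellulose/0.4% Tween80. Tumor volume = W²×L/2, measured daily.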
Background: A xenograft is tissue or cells of one species grown in another, often human tumour cells in immunodeficient mice.

Tyrosine-protein kinase ABL1 (Homo sapiens), P00519 [F317L], sequence (P00519 whole entry F317L, the tested form may be a part): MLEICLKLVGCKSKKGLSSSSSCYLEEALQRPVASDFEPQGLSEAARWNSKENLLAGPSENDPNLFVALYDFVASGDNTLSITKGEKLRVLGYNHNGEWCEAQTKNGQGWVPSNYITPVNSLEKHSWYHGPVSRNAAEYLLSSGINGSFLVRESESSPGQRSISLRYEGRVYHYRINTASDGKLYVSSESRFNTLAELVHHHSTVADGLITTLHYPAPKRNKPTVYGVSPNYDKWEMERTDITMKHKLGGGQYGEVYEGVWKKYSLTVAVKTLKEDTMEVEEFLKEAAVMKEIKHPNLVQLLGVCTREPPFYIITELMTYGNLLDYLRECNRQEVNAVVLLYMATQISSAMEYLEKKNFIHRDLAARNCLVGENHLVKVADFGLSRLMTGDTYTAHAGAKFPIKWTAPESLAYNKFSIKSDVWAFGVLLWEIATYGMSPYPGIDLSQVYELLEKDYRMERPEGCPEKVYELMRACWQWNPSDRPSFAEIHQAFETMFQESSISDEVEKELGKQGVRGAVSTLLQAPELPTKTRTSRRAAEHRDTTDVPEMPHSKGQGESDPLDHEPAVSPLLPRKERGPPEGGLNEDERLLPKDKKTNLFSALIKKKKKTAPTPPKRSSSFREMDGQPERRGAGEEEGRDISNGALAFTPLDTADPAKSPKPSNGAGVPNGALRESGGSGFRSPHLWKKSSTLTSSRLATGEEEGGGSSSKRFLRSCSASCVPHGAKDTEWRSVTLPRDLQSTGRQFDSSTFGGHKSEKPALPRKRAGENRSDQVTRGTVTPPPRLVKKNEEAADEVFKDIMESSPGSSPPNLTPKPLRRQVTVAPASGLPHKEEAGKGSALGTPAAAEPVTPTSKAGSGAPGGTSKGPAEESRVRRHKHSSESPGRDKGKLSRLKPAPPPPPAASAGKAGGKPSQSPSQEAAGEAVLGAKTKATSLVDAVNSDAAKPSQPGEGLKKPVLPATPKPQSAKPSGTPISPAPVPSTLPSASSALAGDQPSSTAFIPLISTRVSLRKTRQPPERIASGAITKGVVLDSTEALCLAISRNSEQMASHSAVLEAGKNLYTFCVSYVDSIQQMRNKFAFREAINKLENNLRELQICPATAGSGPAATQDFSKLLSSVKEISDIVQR
MAP kinase-activated protein kinase 2 (Homo sapiens), sequence (P49137 whole entry, looked up, the tested form may be a part): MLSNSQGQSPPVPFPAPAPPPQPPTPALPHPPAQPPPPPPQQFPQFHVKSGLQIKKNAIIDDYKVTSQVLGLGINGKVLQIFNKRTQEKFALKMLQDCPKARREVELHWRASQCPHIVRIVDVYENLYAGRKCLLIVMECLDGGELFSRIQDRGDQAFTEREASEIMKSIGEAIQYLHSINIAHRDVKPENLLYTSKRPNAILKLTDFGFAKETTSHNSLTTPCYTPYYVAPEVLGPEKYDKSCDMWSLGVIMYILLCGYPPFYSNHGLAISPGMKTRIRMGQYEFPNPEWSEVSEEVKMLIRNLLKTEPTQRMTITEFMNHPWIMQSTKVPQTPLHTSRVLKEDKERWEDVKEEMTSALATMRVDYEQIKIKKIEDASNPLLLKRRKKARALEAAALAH
Mitogen-activated protein kinase 6 (Homo sapiens), sequence (Q16659 whole entry, the tested form may be a part): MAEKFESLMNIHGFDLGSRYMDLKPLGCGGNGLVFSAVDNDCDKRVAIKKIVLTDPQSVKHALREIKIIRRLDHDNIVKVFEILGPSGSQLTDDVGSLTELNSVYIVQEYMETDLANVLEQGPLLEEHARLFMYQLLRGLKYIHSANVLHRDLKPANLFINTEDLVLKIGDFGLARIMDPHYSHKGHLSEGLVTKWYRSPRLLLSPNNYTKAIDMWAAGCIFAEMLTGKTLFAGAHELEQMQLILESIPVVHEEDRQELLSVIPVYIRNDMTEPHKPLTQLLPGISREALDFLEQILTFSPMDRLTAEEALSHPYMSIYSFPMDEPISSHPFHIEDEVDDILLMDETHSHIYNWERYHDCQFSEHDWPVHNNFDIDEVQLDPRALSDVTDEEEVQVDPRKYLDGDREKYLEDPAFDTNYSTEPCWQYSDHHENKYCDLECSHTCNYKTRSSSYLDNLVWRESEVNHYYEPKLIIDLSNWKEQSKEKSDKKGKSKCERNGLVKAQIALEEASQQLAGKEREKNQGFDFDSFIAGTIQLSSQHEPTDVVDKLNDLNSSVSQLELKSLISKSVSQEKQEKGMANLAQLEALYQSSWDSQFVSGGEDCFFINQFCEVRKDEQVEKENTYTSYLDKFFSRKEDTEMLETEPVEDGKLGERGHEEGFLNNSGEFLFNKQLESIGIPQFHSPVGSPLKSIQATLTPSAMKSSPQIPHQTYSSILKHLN
Serine/threonine-protein kinase Sgk1 (Homo sapiens), sequence (O00141 whole entry, the tested form may be a part): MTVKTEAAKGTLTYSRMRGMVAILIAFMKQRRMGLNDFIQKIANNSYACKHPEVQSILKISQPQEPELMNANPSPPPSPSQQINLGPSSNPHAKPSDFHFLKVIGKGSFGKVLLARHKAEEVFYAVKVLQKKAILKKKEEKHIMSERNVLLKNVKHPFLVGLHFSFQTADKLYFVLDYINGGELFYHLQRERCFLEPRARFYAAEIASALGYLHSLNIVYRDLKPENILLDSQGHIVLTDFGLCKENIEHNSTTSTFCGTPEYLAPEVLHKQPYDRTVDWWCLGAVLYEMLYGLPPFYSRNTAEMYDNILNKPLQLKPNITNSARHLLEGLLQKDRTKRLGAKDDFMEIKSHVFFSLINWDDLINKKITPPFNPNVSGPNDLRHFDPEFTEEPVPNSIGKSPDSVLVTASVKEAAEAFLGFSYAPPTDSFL
5'-AMP-activated protein kinase catalytic subunit alpha-2 (Homo sapiens), sequence (P54646 whole entry, looked up, the tested form may be a part): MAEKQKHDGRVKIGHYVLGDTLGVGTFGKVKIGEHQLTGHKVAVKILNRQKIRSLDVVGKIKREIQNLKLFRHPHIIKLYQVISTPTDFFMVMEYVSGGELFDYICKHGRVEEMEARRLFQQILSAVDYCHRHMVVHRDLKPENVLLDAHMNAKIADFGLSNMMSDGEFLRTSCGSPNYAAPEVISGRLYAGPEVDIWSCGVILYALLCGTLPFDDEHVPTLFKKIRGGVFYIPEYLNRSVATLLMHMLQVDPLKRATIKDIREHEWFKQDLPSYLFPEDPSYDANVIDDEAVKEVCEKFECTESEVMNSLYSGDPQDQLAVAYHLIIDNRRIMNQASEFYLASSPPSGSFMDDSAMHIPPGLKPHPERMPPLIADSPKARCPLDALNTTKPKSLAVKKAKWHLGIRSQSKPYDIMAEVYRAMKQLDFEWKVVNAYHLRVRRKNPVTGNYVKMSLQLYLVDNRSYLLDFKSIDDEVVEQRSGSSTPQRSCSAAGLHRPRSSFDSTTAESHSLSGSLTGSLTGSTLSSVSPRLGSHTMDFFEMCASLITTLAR

`Cc1ccc(NC(=O)c2ccc(CN(CCN(C)C)C(=O)c3cccnc3)cc2)cc1Nc1nccc(-c2cccnc2)n1`: the Activity in [1] came to 87%; in [2] it was 100%; in experiment [3] it was 100%; in experiment [4] it was 86%; in [5] it was 94%; in experiment [6], 100%. The Activity in experiment [7] amounted to 92%; in experiment [8], 100%; in experiment [9] it was 93%; in experiment [10], 79%; in experiment [11] it was 100%; in experiment [12], 95%. The Activity in experiment [13] was 6.8%; in experiment [14] it was 94%; in experiment [15], 37%; in experiment [16] it was 94%; in experiment [17] it was 100%; in experiment [18] it was 72%. Besides, in [19], the Activity is 89%. In the experiment with EOL1, the inhibition in vivo at 100 mg/kg/day came out at 100%.
